How the values were obtained:
OVCAR-5 = assay: Cytotoxicity against human OVCAR5 cells assessed as cell growth at 80 nM by sulforhodamine B assay relative to control; assay type: functional; details: read-out: Activity
PC-3 = assay: Cytotoxicity against human PC3 cells assessed as cell growth at 8 nM by sulforhodamine B assay relative to control; assay type: functional; details: read-out: Activity
BT-549 [1] = assay: Cytotoxicity against human BT549 cells by sulforhodamine B assay; assay type: functional
Outline: (§1)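 Run at NCI in the DTP 60-cell-line human tumor panel by standard procedure. Compounds were first screened at a single concentration, then tested at five tenfold-spaced concentrations. GI50 is the concentration reducing treated-cell growth to half that of untreated controls; TGI is the concentration completely halting growth.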

MDA-MB-231 = assay: Cytotoxicity against human MDA-MB-231 cells assessed as cell growth at 80 nM by sulforhodamine B assay relative to control; assay type: functional; details: read-out: Activity
HOP-62 = assay: Cytotoxicity against human HOP62 cells assessed as cell growth at 80 nM by sulforhodamine B assay relative to control; assay type: functional; details: read-out: Activity
A498 [2] = assay: Cytotoxicity against human A498 cells assessed as cell growth at 8 uM by sulforhodamine B assay relative to control; assay type: functional; details: read-out: Activity; outline: as §1
UACC-62 = assay: Cytotoxicity against human UACC62 cells assessed as cell growth at 80 uM by sulforhodamine B assay relative to control; assay type: functional; details: read-out: Activity
A498 [3] = assay: Cytotoxicity against human A498 cells assessed as cell growth at 80 nM by sulforhodamine B assay relative to control; assay type: functional; details: read-out: Activity; outline: as §1
KM12 = assay: Cytotoxicity against human KM12 cells assessed as cell growth at 80 nM by sulforhodamine B assay relative to control; assay type: functional; details: read-out: Activity
SF-539 = assay: Cytotoxicity against human SF539 cells assessed as cell growth at 80 nM by sulforhodamine B assay relative to control; assay type: functional; details: read-out: Activity
UO-31 = assay: Cytotoxicity against human UO31 cells assessed as cell growth at 80 uM by sulforhodamine B assay relative to control; assay type: functional; details: read-out: Activity
SW-620 [4] = assay: Cytotoxicity against human SW620 cells assessed as cell growth at 80 nM by sulforhodamine B assay relative to control; assay type: functional; details: read-out: Activity
OVCAR-3 = assay: Cytotoxicity against human OVCAR3 cells assessed as cell growth at 80 uM by sulforhodamine B assay relative to control; assay type: functional; details: read-out: Activity
Mus musculus = assay: Acute toxicity in athymic nude mouse assessed as mortality at 12.5 mg/kg, […]; assay type: organism-based; design: dose 12.5 mg/kg, route intraperitoneal; details: in vivo, ip, 576 h
T47D = assay: Cytotoxicity against human T47D cells assessed as cell growth at 80 nM by sulforhodamine B assay relative to control; assay type: functional; details: read-out: Activity
HT-29 [5] = assay: Cytotoxicity against human HT-29 cells assessed as cell growth at 8 nM by sulforhodamine B assay relative to control; assay type: functional; details: read-out: Activity
OVCAR-8 [6] = assay: Cytotoxicity against human OVCAR8 cells assessed as cell growth at 8 uM by sulforhodamine B assay relative to control; assay type: functional; details: read-out: Activity
NCI-H226 = assay: Cytotoxicity against human NCI-H226 cells assessed as cell growth at 800 nM by sulforhodamine B assay relative to control; assay type: functional; details: read-out: Activity
SK-MEL-28 = assay: Cytotoxicity against human SK-MEL-28 cells by sulforhodamine B assay; assay type: functional
Outline: (§2)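 NCI Developmental Therapeutics Program 60-cell-line human tumor panel screen, run at NCI. A single-concentration pre-screen was followed by a five-concentration dose-response in 10-fold steps. GI50 is the concentration that reduces growth of treated cells to half that of untreated control cells. TGI is the concentration that completely halts growth.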

NCI-H322M [7] = assay: Cytotoxicity against human NCI-H322M cells assessed as cell growth at 800 nM by sulforhodamine B assay relative to control; assay type: functional; details: read-out: Activity
HOP-92 = assay: Cytotoxicity against human HOP92 cells assessed as cell growth at 8 nM by sulforhodamine B assay relative to control; assay type: functional; details: read-out: Activity
HT-29 [8] = assay: Cytotoxicity against human HT-29 cells assessed as cell growth at 8 uM by sulforhodamine B assay relative to control; assay type: functional; details: read-out: Activity
NCI-H322M [9] = assay: Cytotoxicity against human NCI-H322M cells assessed as cell growth at 80 uM by sulforhodamine B assay relative to control; assay type: functional; details: read-out: Activity
SNB-75 = assay: Cytotoxicity against human SNB75 cells assessed as cell growth at 80 uM by sulforhodamine B assay relative to control; assay type: functional; details: read-out: Activity
Hs-578T [10] = assay: Cytotoxicity against human Hs578T cells by sulforhodamine B assay; assay type: functional; outline: as §2
HCT-15 = assay: Cytotoxicity against human HCT15 cells assessed as cell growth at 800 nM by sulforhodamine B assay relative to control; assay type: functional; details: read-out: Activity
HCC 2998 [11] = assay: Cytotoxicity against human HCC2998 cells assessed as cell growth at 8 nM by sulforhodamine B assay relative to control; assay type: functional; details: read-out: Activity
HCC 2998 [12] = assay: Cytotoxicity against human HCC2998 cells assessed as cell growth at 80 nM by sulforhodamine B assay relative to control; assay type: functional; details: read-out: Activity
SN12C [13] = assay: Cytotoxicity against human SN12C cells assessed as cell growth at 800 nM by sulforhodamine B assay relative to control; assay type: functional; details: read-out: Activity
TK-10 = assay: Cytotoxicity against human TK10 cells assessed as cell growth at 800 nM by sulforhodamine B assay relative to control; assay type: functional; details: read-out: Activity
A549 = assay: Cytotoxicity against human A549 cells assessed as cell growth at 80 nM by sulforhodamine B assay relative to control; assay type: functional; details: read-out: Activity; outline: as §1
BT-549 [14] = assay: Cytotoxicity against human BT549 cells assessed as cell growth at 80 uM by sulforhodamine B assay relative to control; assay type: functional; details: read-out: Activity; outline: as §1
ACHN [15] = assay: Cytotoxicity against human ACHN cells by sulforhodamine B assay; assay type: functional; outline: as §1
U-251 = assay: Cytotoxicity against human U251 cells assessed as cell growth at 80 uM by sulforhodamine B assay relative to control; assay type: functional; details: read-out: Activity
Hs-578T [16] = assay: Cytotoxicity against human Hs578T cells assessed as cell growth at 80 uM by sulforhodamine B assay relative to control; assay type: functional; details: read-out: Activity
NCI-H460 = assay: Cytotoxicity against human NCI-H460 cells by sulforhodamine B assay; assay type: functional; outline: as §2
SN12C [17] = assay: Cytotoxicity against human SN12C cells assessed as cell growth at 8 nM by sulforhodamine B assay relative to control; assay type: functional; details: read-out: Activity
NCI/ADR-RES = assay: Cytotoxicity against human NCI/ADR-RES cells by sulforhodamine B assay; assay type: functional; outline: as §2
Malme-3M = assay: Cytotoxicity against human MALME-3M cells assessed as cell growth at 80 nM by sulforhodamine B assay relative to control; assay type: functional; details: read-out: Activity
ACHN [18] = assay: Cytotoxicity against human ACHN cells assessed as cell growth at 800 nM by sulforhodamine B assay relative to control; assay type: functional; details: read-out: Activity; outline: as §1
SW-620 [19] = assay: Cytotoxicity against human SW620 cells assessed as cell growth at 8 uM by sulforhodamine B assay relative to control; assay type: functional; details: read-out: Activity
OVCAR-8 [20] = assay: Cytotoxicity against human OVCAR8 cells assessed as cell growth at 80 nM by sulforhodamine B assay relative to control; assay type: functional; details: read-out: Activity

Work on C/C=C1\NC(=O)[C@H](Cc2ccccc2)NC(=O)[C@@H](C(C)C)NC(=O)[C@@H]([C@@H](C)CC)NC(=O)[C@H](NC(=O)[C@H](NC(=O)[C@H](CCCNCc2ccc(N3CCOCC3)cc2)NC(=O)[C@H]2CCCN2C(=O)[C@H](NC(=O)[C@@H](NC(=O)[C@@H](NC(=O)[C@H](NC(=O)CCCC(C)C)C(C)C)[C@@H](C)O)C(C)C)C(C)C)[C@@H](C)CC)[C@@H](C)OC(=O)[C@H](C(C)C)NC1=O yielded a growth at 0.08 µM (OVCAR-5) of 93%, a growth at 0.008 µM (PC-3) of 90% and a GI50 (BT-549 [1]) of 1350 nM. For the same compound, the TGI (BT-549 [1]; read-out: pTGI (converted)) was 2820 nM, the growth at 0.08 µM (MDA-MB-231) was 97% and the growth at 0.08 µM (HOP-62) was 103%. For the same compound, the growth at 8 µM (A498 [2]) was -51%, the growth at 80 µM (UACC-62) was -81% and the growth at 0.08 µM (A498 [3]) was 110%. It also gave a growth at 0.08 µM (KM12) of 99%, a growth at 0.08 µM (SF-539) of 101% and a growth at 80 µM (UO-31) of -28%. For the same compound, the growth at 0.08 µM (SW-620 [4]) was 99%, the growth at 80 µM (OVCAR-3) was -50% and the Activity (Mus musculus) was “Non-toxic”. The growth at 0.08 µM (T47D) was 89%, the growth at 0.008 µM (HT-29 [5]) was 92% and the growth at 8 µM (OVCAR-8 [6]) was -34%. For the same compound, the growth at 0.8 µM (NCI-H226) was 104%, the GI50 (SK-MEL-28) was 1380 nM and the TGI (SK-MEL-28; read-out: pTGI (converted)) was 2570 nM. For the same compound, the growth at 0.8 µM (NCI-H322M [7]) was -76%, the growth at 0.008 µM (HOP-92) was 81% and the growth at 8 µM (HT-29 [8]) was -68%. It also gave a growth at 80 µM (NCI-H322M [9]) of -18%, a growth at 80 µM (SNB-75) of -7% and an LC50 (Hs-578T [10]) greater than 75900 nM. It also gave a GI50 (Hs-578T [10]; read-out: GI50) of 453 nM, a TGI (Hs-578T [10]; read-out: TGI) of 444 nM and a GI50 (Hs-578T [10]; read-out: pGI50 (converted)) of 457 nM. It also gave a TGI (Hs-578T [10]; read-out: pTGI (converted)) of 2040 nM, a growth at 0.8 µM (HCT-15) of 3% and a growth at 0.008 µM (HCC 2998 [11]) of 97%. The growth at 0.08 µM (HCC 2998 [12]) was 98%, the growth at 0.8 µM (SN12C [13]) was 86% and the growth at 0.8 µM (TK-10) was 104%. For the same compound, the growth at 0.08 µM (A549) was 102%, the growth at 80 µM (BT-549 [14]) was -49% and the LC50 (ACHN [15]) was 4790 nM. For the same compound, the GI50 (ACHN [15]; read-out: GI50) was 1270 nM, the TGI (ACHN [15]; read-out: TGI) was 2470 nM and the GI50 (ACHN [15]; read-out: pGI50 (converted)) was 1260 nM. It also gave a TGI (ACHN [15]; read-out: pTGI (converted)) of 2450 nM, a growth at 80 µM (U-251) of -61% and a growth at 80 µM (Hs-578T [16]) of -40%. It also gave a GI50 (NCI-H460) of 2000 nM, a CC50 (NCI-H460; read-out: pLC50 (the source's name) (converted)) greater than 75900 nM and a growth at 0.008 µM (SN12C [17]) of 86%. For the same compound, the GI50 (NCI/ADR-RES) was 1410 nM, the LC50 (NCI/ADR-RES) was 21400 nM and the TGI (NCI/ADR-RES; read-out: pTGI (converted)) was 3470 nM. For the same compound, the growth at 0.08 µM (Malme-3M) was 112%, the growth at 0.8 µM (ACHN [18]) was 90% and the growth at 8 µM (SW-620 [19]) was -98%. It also gave a growth at 0.08 µM (OVCAR-8 [20]) of 98%.
